ERAP1 inh: blocks human ERAP1 aminopeptidase activity. Q9NZ08. recombinant ERAP1, Leu-AMC fluorescence, 60 min. inhibition, % at 10.7 µM. 340,000 tested, 0.15% active. AID 652197;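 active = mean replicate inhibition of at least 30%, or all replicates individually reaching that 30% level; inactive = mean below 30% and not every replicate reaching it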;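 note: 0% = neutral control wells and 100% = L-leucinethiol positive control wells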
Target sequence (Q9NZ08 whole entry, looked up): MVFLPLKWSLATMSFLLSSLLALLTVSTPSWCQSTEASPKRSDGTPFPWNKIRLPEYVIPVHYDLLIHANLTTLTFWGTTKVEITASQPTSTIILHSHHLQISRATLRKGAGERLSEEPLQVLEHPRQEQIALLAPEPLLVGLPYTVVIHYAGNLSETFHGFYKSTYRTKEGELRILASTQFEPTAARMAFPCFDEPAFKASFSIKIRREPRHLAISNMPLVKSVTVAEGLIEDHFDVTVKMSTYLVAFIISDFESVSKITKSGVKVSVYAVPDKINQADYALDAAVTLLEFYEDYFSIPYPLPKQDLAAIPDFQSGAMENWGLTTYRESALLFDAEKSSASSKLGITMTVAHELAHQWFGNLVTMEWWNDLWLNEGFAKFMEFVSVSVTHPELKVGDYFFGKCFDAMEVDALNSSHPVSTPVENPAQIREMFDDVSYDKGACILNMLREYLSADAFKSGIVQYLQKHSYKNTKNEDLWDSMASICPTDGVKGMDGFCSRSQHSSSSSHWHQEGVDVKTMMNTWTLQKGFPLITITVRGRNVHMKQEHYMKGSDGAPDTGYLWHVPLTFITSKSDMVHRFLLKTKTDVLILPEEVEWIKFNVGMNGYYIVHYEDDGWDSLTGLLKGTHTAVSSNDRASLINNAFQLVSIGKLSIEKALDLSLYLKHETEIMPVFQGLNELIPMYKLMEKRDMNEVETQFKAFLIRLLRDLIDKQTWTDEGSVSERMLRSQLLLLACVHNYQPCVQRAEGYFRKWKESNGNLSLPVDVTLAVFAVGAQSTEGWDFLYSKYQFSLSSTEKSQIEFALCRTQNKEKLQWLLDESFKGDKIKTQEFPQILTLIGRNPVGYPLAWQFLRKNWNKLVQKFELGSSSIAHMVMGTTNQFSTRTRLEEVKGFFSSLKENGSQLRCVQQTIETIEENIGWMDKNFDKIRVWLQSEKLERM
SIRT5 inh: sirtuin-5 (human) deacylase inhibition. inhibition, % at 15 µM. AID 652115. Q9NXA8. 330,000 tested, 1.1% active. Purified SirT5, succinyl-peptide AMC, trypsin-coupled fluorescence; in the data active = inhibition above about 15%; inconclusive = no clear call, values can overlap the other calls
DENV2 CPE rescue: DENV2-induced cell death inhibition; CPE inhibition, % at 9.99 µM; 350,000 tested, 1.7% active; AID 651640; DENV2-infected cells, cytopathic effect rescue, plate reader; in the data active = CPE inhibition above about 20%, passing the limit was not always enough; inconclusive = no clear call, values can overlap the other calls; tested in BHK-21 cells;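 note: 0% = median of neutral control wells and 100% = median of positive control wells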
CAL PDZ FP-1: human CAL PDZ-peptide interaction inhibition. AID 504414. purified CAL PDZ, TMR-peptide fluorescence polarization, 1 h. 330,000 tested, 0.02% active. Q9HD26. inhibition, % at 20 µM;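 active = highest replicate inhibition of at least 40%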;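 note: plate controls were DMSO neutral control wells for no effect and unlabeled competitor peptide control wells for full effect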
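Assay system – tagged CAL PDZ protein CerCALP, purified · Timing – 1 h at RT · Compound – single point, 20 µM · Measured by – fluorescence polarization from S- and P-plane intensities, G-factor corrected · Evaluation – inhibition from polarization loss · Probe or stimulus – TMR reporter peptide T*-PRC34 · Buffer or medium – pH 7.4 phosphate-saline buffer, reducing agent, detergent, IgG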
CAL PDZ FP-2: CAL PDZ (human) peptide binding inhibition | 300,000 tested, 0.92% active | Q9HD26 | inhibition, % at 24.9 µM | purified CAL PDZ, TMR-peptide fluorescence polarization, 1 h;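 active = mean inhibition of at least 30% with at least half of replicates also reaching 30%; inconclusive = no clear call, values can overlap the other calls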;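 note: 0% = DMSO neutral control and 100% = excess unlabeled competitor peptide PRC23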
S100A4 inh HTS: blocks human S100A4 binding to myosin IIA peptide. S100A4/TAMRA-MyoIIA peptide fluorescence polarization. inhibition, % at 10.7 µM. 360,000 tested, 0.14% active. AID 652163;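 active = mean inhibition of at least 70% across replicates, with every replicate also reaching that level; inconclusive = mean inhibition reaches 70% but some replicates fall short; inactive = mean inhibition below 70%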
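Test system: S100A4 monomer protein; Medium: HEPES pH 7.2 with CaCl2, KCl, NaCl, DTT, Triton; Probe or stimulus: TAMRA-labelled myosin IIA heavy-chain peptide probe, 5 nM; Doses: one dose per compound; Times: polarization read 5 min after assay mix addition, stable 5–60 min; Benchmarks: neutral control DMSO, positive control TFP.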
Starred values were filed as active, the others as inactive. Most compounds without a hit are left out; they make up all but 2.9% or so of the library.

What do the screens show for `CCN(C[C@H]1[C@H](c2ccccc2)[C@@H](CO)N1CC1CC1)C(=O)c1ccccn1`?
ERAP1 inh: -3; SIRT5 inh: 0; DENV2 CPE rescue: 21*; S100A4 inh HTS: -9

How did CCc1cc2c(=O)c(-c3nc4ccccc4n3C)coc2c(CN2CCCCC2)c1O do in these assays?
ERAP1 inh: 3; SIRT5 inh: 34*; DENV2 CPE rescue: 1; CAL PDZ FP-1: -1; CAL PDZ FP-2: -2; S100A4 inh HTS: -4

What do the screens show for `CN(C[C@H]1[C@H](c2ccccc2)[C@@H](CO)N1C(=O)C1CCC1)C(=O)c1ccccn1`?
ERAP1 inh: -1; SIRT5 inh: 16*; DENV2 CPE rescue: 10; S100A4 inh HTS: 8

What do the screens show for `CNC(=O)C[C@@H]1CC[C@H]2[C@@H](COC[C@H](O)CN2C(=O)Nc2cccc(OC)c2)O1`?
ERAP1 inh: -1; SIRT5 inh: 0; DENV2 CPE rescue: 58*; S100A4 inh HTS: 7

How did O=C(C[C@@H]1C[C@H]2c3cc(NC(=O)Nc4ccccc4)ccc3O[C@H]2[C@H](CO)O1)NCc1cccc(F)c1 do in these assays?
ERAP1 inh: -3; SIRT5 inh: -3; DENV2 CPE rescue: -1; S100A4 inh HTS: 3

Results for C[C@H]1CCCCO[C@H](CN(C)CC2CCCCC2)[C@@H](C)CN([C@@H](C)CO)C(=O)c2cc(NC(=O)Nc3ccc(F)cc3)ccc2O1 ?
ERAP1 inh: 1; SIRT5 inh: -8; DENV2 CPE rescue: -2; S100A4 inh HTS: 4

How did C[C@H]1CN([C@@H](C)CO)C(=O)CCCn2cc(nn2)CO[C@@H]1CN(C)Cc1ccc(C(=O)O)cc1 do in these assays?
ERAP1 inh: 0; SIRT5 inh: -2; DENV2 CPE rescue: -6; S100A4 inh HTS: -5

Results for C[C@H](CO)N1C[C@H](C)[C@H](CN(C)Cc2ccc3c(c2)OCO3)Oc2c(NC(=O)C3CCCCC3)cccc2C1=O ?
ERAP1 inh: 0; SIRT5 inh: -1; DENV2 CPE rescue: -1; S100A4 inh HTS: -2

What do the screens show for `COCC(=O)NC[C@@H]1[C@@H](c2ccc(C3=CCCC3)cc2)[C@@H](CO)N1C(=O)C1CC1`?
ERAP1 inh: 0; SIRT5 inh: 1; DENV2 CPE rescue: 25*; S100A4 inh HTS: 1

Results for CCN(CC)C(=O)[C@H]1C[C@H](CC(=O)NC(C)(C)C)C(=O)N2CCc3c([nH]c4cc(CCC(=O)N(C)C)ccc34)[C@]12C ?
ERAP1 inh: -3; SIRT5 inh: 31*; DENV2 CPE rescue: -15; CAL PDZ FP-1: 0; CAL PDZ FP-2: -3; S100A4 inh HTS: -2

How did CC=Cc1ccc2n(c1=O)C[C@@H]1[C@@H](CO)[C@H](C(=O)NCCc3cn(C)cn3)[C@H]2N1C(=O)C1CCCC1 (mixture of isomers) do in these assays?
ERAP1 inh: -2; SIRT5 inh: -18; DENV2 CPE rescue: -7; S100A4 inh HTS: 12

Results for O=C(CN1C(=O)NC2(CCCC2)C1=O)N1CCN(S(=O)(=O)c2ccccc2F)CC1 ?
ERAP1 inh: 1; SIRT5 inh: -1; DENV2 CPE rescue: 2; CAL PDZ FP-1: 0; S100A4 inh HTS: 2

Results for CC(C)NC(=O)N1CC(=O)N2[C@H](CO)[C@@H](c3ccc(/C=C/c4ccccc4)cc3)[C@H]2C1 ?
ERAP1 inh: -1; SIRT5 inh: 8; DENV2 CPE rescue: 8; S100A4 inh HTS: -4

Results for CCN(CC)c1ccc(/C=N/N2C(=O)c3ccccc3C2=O)c(O)c1 ?
ERAP1 inh: 1; SIRT5 inh: 3; DENV2 CPE rescue: 42*; CAL PDZ FP-1: -2; CAL PDZ FP-2: 1; S100A4 inh HTS: 3

What do the screens show for `Cc1nn(C(C)C(=O)NCc2ccccc2Cl)c(=O)c2c1sc1ccccc12` (centres undefined)?
CAL PDZ FP-1: 0; CAL PDZ FP-2: 70*

How did C[C@H]1CN([C@@H](C)CO)S(=O)(=O)c2ccc(C#Cc3ccncc3)cc2O[C@H]1CN(C)S(=O)(=O)c1ccccc1 do in these assays?
ERAP1 inh: -1; SIRT5 inh: 2; DENV2 CPE rescue: -14; S100A4 inh HTS: -8

Results for COc1ccc(C(=O)c2ccc3oc(-c4ccc(OC)cc4)c(C#CCCO)c3c2)cc1 ?
ERAP1 inh: 1; DENV2 CPE rescue: 79*; CAL PDZ FP-1: 1; CAL PDZ FP-2: 1; S100A4 inh HTS: -1

What do the screens show for `O=C1N(Cc2ccccc2)Cc2ccccc2[C@@H]2OC(c3ccc(OCCCO)cc3)=N[C@]12Cc1ccccc1`?
ERAP1 inh: -4; SIRT5 inh: -2; DENV2 CPE rescue: 26*; S100A4 inh HTS: -8

How did COCCN(C(=O)COC(=O)CC(C)c1ccccc1)c1c(N)n(Cc2ccccc2)c(=O)[nH]c1=O (centres undefined) do in these assays?
ERAP1 inh: -5; SIRT5 inh: 1; DENV2 CPE rescue: 31*; CAL PDZ FP-1: -2; CAL PDZ FP-2: -5; S100A4 inh HTS: 0

Results for Cc1noc(C)c1NC(=O)NCC[C@@H]1CC[C@H](NC(=O)c2ccc(F)cc2)[C@@H](CO)O1 ?
ERAP1 inh: -1; SIRT5 inh: -1; DENV2 CPE rescue: 3; S100A4 inh HTS: -14

How did CO[C@@H]1CN(C)C(=O)c2cc(NC(=O)c3ccccc3F)ccc2OC[C@@H](C)N(C(C)=O)C[C@H]1C do in these assays?
ERAP1 inh: 0; SIRT5 inh: -3; DENV2 CPE rescue: -1; S100A4 inh HTS: 22

How did C[C@H]1CN([C@@H](C)CO)C(=O)c2cc(NC(=O)Cc3cn(C)c4ccccc34)ccc2O[C@H]1CN(C)C(=O)Nc1ccc2c(c1)OCO2 do in these assays?
ERAP1 inh: -1; SIRT5 inh: 1; DENV2 CPE rescue: 28*; S100A4 inh HTS: -3

What do the screens show for `Cc1cc(NS(=O)(=O)c2ccc(NC(=O)c3cnc4scc(C)n4c3=O)cc2)nc(C)n1`?
ERAP1 inh: 3; SIRT5 inh: 1; DENV2 CPE rescue: -3; CAL PDZ FP-1: 2; CAL PDZ FP-2: 1; S100A4 inh HTS: -3

What do the screens show for `COc1cc(/C=C/C(=O)Nc2nnc(CC(C)(C)C)s2)cc(OC)c1OC`?
ERAP1 inh: -1; SIRT5 inh: -8; DENV2 CPE rescue: 100*; CAL PDZ FP-1: -1; CAL PDZ FP-2: -2; S100A4 inh HTS: 2

Results for Nc1ccc(C(=O)Nc2ccc3c(O)cc(S(=O)(=O)O)cc3c2)cc1 ?
ERAP1 inh: 10; SIRT5 inh: 66*; DENV2 CPE rescue: 5; CAL PDZ FP-1: 0; S100A4 inh HTS: -21

How did CCCNC(=O)N1[C@H](CO)[C@@H](c2ccccc2)C12CN(C(=O)C1CCCCC1)C2 do in these assays?
ERAP1 inh: 3; SIRT5 inh: -5; DENV2 CPE rescue: 85*; S100A4 inh HTS: 8

How did CCOc1ccc(-n2c(C)c(C(C)=O)c3cc(OCC(N)=O)ccc32)cc1 do in these assays?
ERAP1 inh: 3; SIRT5 inh: -1; DENV2 CPE rescue: 32*; CAL PDZ FP-1: -3; CAL PDZ FP-2: 2; S100A4 inh HTS: -7

Screening data deposited in PubChem by Broad Institute.
